This passage reports Ki results from ChEMBL document CHEMBL1141092, “Synthesis of malarial plasmepsin inhibitors and prediction of binding modes by molecular dynamics simulations” (J Med Chem, 2005).

A word on the Ki: it is a measure of affinity in units of concentration, obtained from inhibition or displacement. A high value points to weaker binding.

The target in one test is Plasmepsin IV (Plasmodium falciparum 3D7, UniProt Q8IM16). Kind of test: Inhibition constant against plasmepsin-4 of Plasmodium falciparum.
The target in another test is Plasmepsin II (Plasmodium falciparum, UniProt P46925). Description: Inhibition constant against plasmepsin-2 of Plasmodium falciparum 10 min using 3 uM of DABCYL-Glu-Arg-Nle-Phe-Le u-Ser-Phe-Pro-EDANS as substrate. The essentials:
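Pro-Plm II at 3 nM is self-activated by 40 min preincubation at room temperature in 100 mM sodium acetate pH 4.5, 10% glycerol, 0.01% Tween 20. Inhibitor in DMSO (1% final) is added before 3 µM FRET substrate, and the linear fluorescence increase is read over 10 min. IC50 is fitted to a competitive Langmuir isotherm and converted to Ki via IC50/(1+[S]/Km).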

The target in another test is Plasmepsin I (Plasmodium falciparum, UniProt P39898). Description: Inhibition constant against plasmepsin-1 of Plasmodium falciparum, 10 min using 3 uM of DABCYL-Glu-Arg-Nle-Phe-Le u-Ser-Phe-Pro-EDANS as substrate. The essentials: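 Recombinant Plm I, amount set to match Plm II catalytic activity, in 100 mM sodium acetate pH 4.5 with 10% glycerol and 0.01% Tween 20. DMSO inhibitor dilutions (1% final DMSO) are added, then 3 µM FRET substrate. Fluorescence rise is followed over a linear 10 min. IC50 comes from a Langmuir fit assuming competitive inhibition, and Ki = IC50/(1+[S]/Km), with Km from Michaelis–Menten.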

A further test concerns the target Cathepsin D (Homo sapiens, UniProt P07339). Kind of test: Inhibition constant against pro-cathepsin D (50 ng/mL) of human liver upon incubation at pH 4.5 for 10 min using DABCYL-Glu-Arg-Nle-Phe-Le u-Ser-Phe-Pro-EDANS as substrate. The essentials:
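Human liver pro-Cat D at 50 ng/mL is activated for 20 min at 37 °C in 100 mM sodium acetate pH 4.5, 10% glycerol, 0.01% Tween 20. Inhibitor in DMSO (1% final) precedes 3 µM FRET substrate, and the fluorescence increase is followed over a linear 10 min. IC50 is from a competitive Langmuir fit, and Ki = IC50/(1+[S]/Km), with Km from Michaelis–Menten.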

Chain of Plasmepsin IV (Q8IM16 whole entry): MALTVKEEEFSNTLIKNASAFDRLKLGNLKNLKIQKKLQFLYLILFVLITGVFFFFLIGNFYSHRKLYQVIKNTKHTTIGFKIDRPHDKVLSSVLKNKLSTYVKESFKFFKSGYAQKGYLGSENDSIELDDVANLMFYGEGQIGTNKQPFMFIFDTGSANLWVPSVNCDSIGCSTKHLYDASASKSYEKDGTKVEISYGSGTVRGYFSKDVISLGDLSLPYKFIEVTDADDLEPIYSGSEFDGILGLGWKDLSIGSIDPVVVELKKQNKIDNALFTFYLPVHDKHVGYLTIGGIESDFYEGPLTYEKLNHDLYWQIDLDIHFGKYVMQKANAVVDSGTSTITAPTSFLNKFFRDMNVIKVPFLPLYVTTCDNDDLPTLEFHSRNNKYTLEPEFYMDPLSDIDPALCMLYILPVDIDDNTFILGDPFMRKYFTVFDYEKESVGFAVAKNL
Chain of Plasmepsin I (P39898 whole entry): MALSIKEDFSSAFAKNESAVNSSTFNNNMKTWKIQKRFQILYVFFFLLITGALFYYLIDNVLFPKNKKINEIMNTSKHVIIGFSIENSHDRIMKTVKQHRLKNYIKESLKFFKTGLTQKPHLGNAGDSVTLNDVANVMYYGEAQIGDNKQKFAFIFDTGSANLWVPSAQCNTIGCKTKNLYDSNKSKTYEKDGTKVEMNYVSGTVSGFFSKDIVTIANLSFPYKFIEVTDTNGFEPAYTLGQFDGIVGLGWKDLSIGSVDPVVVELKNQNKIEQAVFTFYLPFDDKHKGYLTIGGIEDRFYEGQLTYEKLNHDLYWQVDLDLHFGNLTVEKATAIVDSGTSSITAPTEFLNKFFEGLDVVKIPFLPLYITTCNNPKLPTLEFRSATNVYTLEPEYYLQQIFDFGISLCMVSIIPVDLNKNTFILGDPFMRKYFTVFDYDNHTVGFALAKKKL
Chain of Cathepsin D (P07339 65-162 limits assumed): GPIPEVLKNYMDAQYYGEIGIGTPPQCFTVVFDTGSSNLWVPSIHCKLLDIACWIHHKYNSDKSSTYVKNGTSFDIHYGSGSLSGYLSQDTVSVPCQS
Chain of Cathepsin D (P07339 169-412 limits assumed): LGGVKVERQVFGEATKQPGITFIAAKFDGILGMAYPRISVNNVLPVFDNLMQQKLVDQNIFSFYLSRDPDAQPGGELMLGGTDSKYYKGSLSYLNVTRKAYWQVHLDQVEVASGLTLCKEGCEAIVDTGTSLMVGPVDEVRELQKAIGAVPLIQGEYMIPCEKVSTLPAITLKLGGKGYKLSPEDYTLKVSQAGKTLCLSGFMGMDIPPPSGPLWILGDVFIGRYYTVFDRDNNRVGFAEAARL
Chain of Plasmepsin II (P46925 whole entry): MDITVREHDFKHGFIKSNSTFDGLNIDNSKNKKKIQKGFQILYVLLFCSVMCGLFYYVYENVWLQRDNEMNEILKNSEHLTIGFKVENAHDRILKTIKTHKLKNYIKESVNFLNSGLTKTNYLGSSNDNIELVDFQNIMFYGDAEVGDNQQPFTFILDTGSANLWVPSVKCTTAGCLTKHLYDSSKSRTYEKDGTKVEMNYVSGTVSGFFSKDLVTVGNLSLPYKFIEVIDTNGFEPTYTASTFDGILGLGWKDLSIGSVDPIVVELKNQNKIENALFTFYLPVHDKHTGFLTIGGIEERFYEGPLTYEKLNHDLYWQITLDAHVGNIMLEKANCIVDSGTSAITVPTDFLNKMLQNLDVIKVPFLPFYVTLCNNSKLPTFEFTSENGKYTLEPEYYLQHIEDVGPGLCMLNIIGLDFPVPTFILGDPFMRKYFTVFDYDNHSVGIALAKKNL

As to `C=CCO[C@@H](C(=O)N[C@H]1c2ccccc2C[C@H]1O)[C@H](O)[C@@H](O)[C@@H](OCC=C)C(=O)N[C@H]1c2ccccc2C[C@H]1O`, the Ki at Plasmepsin IV was over 5000 nM.

Take `O=C(N[C@H]1c2ccccc2C[C@H]1O)[C@H](OC/C=C/Br)[C@H](O)[C@@H](O)[C@@H](OC/C=C/Br)c1nnc(CCCc2ccccc2)o1`: the values for the Ki at Plasmepsin II, at Plasmepsin I and on Cathepsin D were 2300 nM, 1600 nM and over 6000 nM, respectively.

For the compound `CC(C)(C)c1ccc(-c2nnc([C@H](OC/C=C/Br)[C@H](O)[C@@H](O)[C@@H](OC/C=C/Br)C(=O)N[C@H]3c4ccccc4C[C@H]3O)o2)cc1`, the inhibition constant (Ki) at Plasmepsin II was over 5000 nM; on Plasmepsin I, over 3000 nM; on Cathepsin D, over 6000 nM.

For the compound `C=CCO[C@@H](C(=O)NNC(=O)CCc1ccccc1)[C@H](O)[C@@H](O)[C@@H](OCC=C)C(=O)N[C@H]1c2ccccc2C[C@H]1O`, the Ki at Plasmepsin II was 161 nM; on Plasmepsin I, 124 nM; at Cathepsin D, over 6000 nM.

In the case of `O=C(NNC(=O)[C@H](OC/C=C/Br)[C@H](O)[C@@H](O)[C@@H](OC/C=C/Br)C(=O)N[C@H]1c2ccccc2C[C@H]1O)c1ccccc1`, the figures for the inhibition constant (Ki) on Plasmepsin II, on Plasmepsin I and at Cathepsin D were 168 nM, 261 nM and over 6000 nM, respectively.

Turning to `O=C(N[C@H]1c2ccccc2C[C@H]1O)[C@H](OC/C=C/Br)[C@H](O)[C@@H](O)[C@@H](OC/C=C/Br)c1nnc(Cc2ccccc2)o1`, the Ki was 2100 nM at Plasmepsin II, over 3000 nM at Plasmepsin I and over 6000 nM at Cathepsin D.

Take `O=C(Cc1ccccc1)NNC(=O)[C@H](OC/C=C/Br)[C@H](O)[C@@H](O)[C@@H](OC/C=C/Br)C(=O)N[C@H]1c2ccccc2C[C@H]1O`: the Ki was 14 nM at Plasmepsin II, 31 nM at Plasmepsin I and over 6000 nM at Cathepsin D.

Regarding `CN1CCN(CCC(=O)NNC(=O)[C@H](OC/C=C/Br)[C@H](O)[C@@H](O)[C@@H](OC/C=C/Br)C(=O)N[C@H]2c3ccccc3C[C@H]2O)CC1`, the Ki on Plasmepsin II is 586 nM; at Plasmepsin I, 1090 nM; at Cathepsin D, over 6000 nM.

With `O=C(CCN1CCOCC1)NNC(=O)[C@H](OC/C=C/Br)[C@H](O)[C@@H](O)[C@@H](OC/C=C/Br)C(=O)N[C@H]1c2ccccc2C[C@H]1O`, the inhibitory constant (Ki) on Plasmepsin II is 1300 nM; at Plasmepsin I, 2000 nM; at Cathepsin D it was over 6000 nM.

For the compound `Cc1nnc([C@H](OC/C=C/Br)[C@H](O)[C@@H](O)[C@@H](OC/C=C/Br)C(=O)N[C@H]2c3ccccc3C[C@H]2O)o1`, the results for the Ki on Plasmepsin II, at Plasmepsin I and at Cathepsin D were over 5000 nM, over 3000 nM and over 6000 nM, respectively.

With `Cc1n[nH]c([C@H](OC/C=C/Br)[C@H](O)[C@@H](O)[C@@H](OC/C=C/Br)C(=O)N[C@H]2c3ccccc3C[C@H]2O)n1`, the values for the Ki at Plasmepsin II, on Plasmepsin I and at Cathepsin D were over 5000 nM, over 3000 nM and over 6000 nM, respectively.

Consider `CC(=O)NNC(=O)[C@H](OC/C=C/Br)[C@H](O)[C@@H](O)[C@@H](OC/C=C/Br)C(=O)NNC(C)=O`, for which the inhibition constant (Ki) on Plasmepsin II was over 5000 nM; on Plasmepsin I it was over 3000 nM; at Cathepsin D it was over 6000 nM.

On to `Cc1nnc([C@H](OC/C=C/Br)[C@H](O)[C@@H](O)[C@@H](OC/C=C/Br)c2nnc(C)o2)o1`, for which the Ki was over 5000 nM at Plasmepsin II, over 3000 nM at Plasmepsin I and over 6000 nM on Cathepsin D.

Consider `O=C(CCCc1ccccc1)NNC(=O)[C@H](OC/C=C/Br)[C@H](O)[C@@H](O)[C@@H](OC/C=C/Br)C(=O)N[C@H]1c2ccccc2C[C@H]1O`, for which the inhibition constant (Ki) is 10 nM on Plasmepsin II, 11 nM on Plasmepsin I and over 6000 nM at Cathepsin D.

In the case of `O=C(CCc1c[nH]c2ccccc12)NNC(=O)[C@H](OC/C=C/Br)[C@H](O)[C@@H](O)[C@@H](OC/C=C/Br)C(=O)N[C@H]1c2ccccc2C[C@H]1O`, the Ki at Plasmepsin II was 6 nM; on Plasmepsin I, 19 nM; at Cathepsin D, over 6000 nM.

In the case of `CC(C)(C)c1ccc(C(=O)NNC(=O)[C@H](OC/C=C/Br)[C@H](O)[C@@H](O)[C@@H](OC/C=C/Br)C(=O)N[C@H]2c3ccccc3C[C@H]2O)cc1`, the inhibitory constant (Ki) at Plasmepsin II is 142 nM; on Plasmepsin I, 198 nM; at Cathepsin D it was over 6000 nM.

As to `CC(=O)c1ccc(/C=C/CO[C@@H](C(=O)NNC(=O)CCc2ccccc2)[C@H](O)[C@@H](O)[C@@H](OC/C=C/c2ccc(C(C)=O)cc2)C(=O)N[C@H]2c3ccccc3C[C@H]2O)cc1`, the inhibition constant (Ki) at Plasmepsin II was found to be 145 nM; on Plasmepsin I it was 38 nM; at Cathepsin D it was 1200 nM.

`O=C(CCc1ccccc1)NNC(=O)[C@H](OC/C=C/c1ccc2c(c1)OCO2)[C@H](O)[C@@H](O)[C@@H](OC/C=C/c1ccc2c(c1)OCO2)C(=O)N[C@H]1c2ccccc2C[C@H]1O`: the results for the inhibitory constant (Ki) on Plasmepsin II, at Plasmepsin I and at Cathepsin D were 11 nM, 6 nM and 800 nM, respectively.

As for `CC(C)(C)c1ccc(-c2nnc([C@H](OC/C=C/Br)[C@H](O)[C@@H](O)[C@@H](OC/C=C/Br)c3nnc(-c4ccc(C(C)(C)C)cc4)o3)o2)cc1`, the Ki is 35 nM at Plasmepsin IV, over 5000 nM at Plasmepsin II, over 3000 nM at Plasmepsin I and over 6000 nM at Cathepsin D.

On to `O=C(N[C@H]1c2ccccc2C[C@H]1O)[C@H](OC/C=C/Br)[C@H](O)[C@@H](O)[C@@H](OC/C=C/Br)c1nnc(-c2ccccc2)o1`, for which the results for the inhibitory constant (Ki) at Plasmepsin II, at Plasmepsin I and at Cathepsin D were 3400 nM, over 3000 nM and over 6000 nM, respectively.

For the compound `CC(=O)NNC(=O)[C@H](OC/C=C/Br)[C@H](O)[C@@H](O)[C@@H](OC/C=C/Br)C(=O)N[C@H]1c2ccccc2C[C@H]1O`, the inhibition constant Ki at Plasmepsin II is 359 nM; at Plasmepsin I, 698 nM; on Cathepsin D, over 6000 nM.

For the compound `CC(C)(C)c1ccc(C(=O)NNC(=O)[C@H](OC/C=C/Br)[C@H](O)[C@@H](O)[C@@H](OC/C=C/Br)C(=O)NNC(=O)c2ccc(C(C)(C)C)cc2)cc1`, the Ki on Plasmepsin IV came to 478 nM; on Plasmepsin II it was 1500 nM; on Plasmepsin I, 1840 nM; on Cathepsin D, 3000 nM.

Turning to `O=C(N[C@H]1c2ccccc2C[C@H]1O)[C@H](OC/C=C/Br)[C@H](O)[C@@H](O)[C@@H](OC/C=C/Br)c1nnc(CCc2ccccc2)o1`, the Ki is 2900 nM at Plasmepsin II, over 3000 nM at Plasmepsin I and over 6000 nM at Cathepsin D.

As for `O=C(CCc1ccccc1)NNC(=O)[C@H](OC/C=C/Br)[C@H](O)[C@@H](O)[C@@H](OC/C=C/Br)C(=O)N[C@H]1c2ccccc2C[C@H]1O`, the Ki at Plasmepsin II was 7 nM; at Plasmepsin I, 9 nM; on Cathepsin D it was over 6000 nM.
